The inhibition is the drop in the measured response relative to a control, in per cent.

The structures appear in SMILES notation. About 2,400 (0.73%) of roughly 330,000 compounds were called active. Rule for the calls: active = inhibition of at least 40% at 20 µM; inactive = the rest. For the sample, actives were picked, then their nearest neighbours and some compounds at random.

Sequence of Apoptotic protease-activating factor 1 (Homo sapiens) (O14727 whole entry, looked up): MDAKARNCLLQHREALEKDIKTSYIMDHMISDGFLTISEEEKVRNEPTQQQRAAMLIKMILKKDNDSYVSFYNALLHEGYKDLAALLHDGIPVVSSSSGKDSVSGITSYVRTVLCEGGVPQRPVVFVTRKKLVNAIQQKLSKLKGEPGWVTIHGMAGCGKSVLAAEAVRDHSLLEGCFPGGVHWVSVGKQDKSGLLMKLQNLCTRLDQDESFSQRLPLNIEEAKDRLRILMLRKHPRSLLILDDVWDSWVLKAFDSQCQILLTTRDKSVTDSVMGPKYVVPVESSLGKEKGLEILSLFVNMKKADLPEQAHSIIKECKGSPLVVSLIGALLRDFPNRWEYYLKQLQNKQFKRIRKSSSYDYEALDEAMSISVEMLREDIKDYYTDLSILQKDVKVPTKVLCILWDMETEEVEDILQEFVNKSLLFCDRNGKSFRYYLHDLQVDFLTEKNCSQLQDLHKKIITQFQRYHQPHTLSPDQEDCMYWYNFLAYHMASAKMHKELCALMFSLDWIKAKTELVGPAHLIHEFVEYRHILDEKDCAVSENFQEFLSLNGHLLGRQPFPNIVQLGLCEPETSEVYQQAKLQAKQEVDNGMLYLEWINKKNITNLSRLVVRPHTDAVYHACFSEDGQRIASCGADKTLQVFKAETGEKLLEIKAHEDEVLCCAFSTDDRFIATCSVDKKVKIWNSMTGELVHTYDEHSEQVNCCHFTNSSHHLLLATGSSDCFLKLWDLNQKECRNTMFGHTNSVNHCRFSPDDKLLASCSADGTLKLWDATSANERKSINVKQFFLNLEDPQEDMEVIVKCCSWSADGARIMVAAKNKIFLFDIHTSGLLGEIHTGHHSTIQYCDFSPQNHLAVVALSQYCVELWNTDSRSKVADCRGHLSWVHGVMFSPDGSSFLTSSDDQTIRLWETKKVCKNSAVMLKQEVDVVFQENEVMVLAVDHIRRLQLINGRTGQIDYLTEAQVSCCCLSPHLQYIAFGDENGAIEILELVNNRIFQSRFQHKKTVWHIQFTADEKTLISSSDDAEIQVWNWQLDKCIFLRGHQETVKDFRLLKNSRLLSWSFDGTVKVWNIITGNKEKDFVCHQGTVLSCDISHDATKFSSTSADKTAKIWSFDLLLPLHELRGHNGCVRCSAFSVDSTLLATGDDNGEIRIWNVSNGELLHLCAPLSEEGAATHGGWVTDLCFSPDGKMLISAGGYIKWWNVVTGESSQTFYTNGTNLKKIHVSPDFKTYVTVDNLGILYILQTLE

This test concerns the target Apoptotic protease-activating factor 1 (Homo sapiens) (UniProt O14727). As to the kind of experiment: blockers of Apaf-1-driven caspase-3 activation – biochemical, DEVD-Rh110 fluorescence, uHTS, primary screen (AID 489030).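 Note: plate controls were DMSO wells for no effect and DEVD-CHO caspase inhibitor wells for full effect.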 The following applies: reconstituted apoptosome caspase-3 activity, at 20 µM, active compounds read high. An outline of the steps:
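detection = Rh110 fluorescence intensity | test system = biochemical Apaf-1 apoptosome reconstitution | also added = cytochrome c and DEVD-Rh110 substrate | schedule = 30 min plus 50 min, RT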
In the case of `O=C1COc2ccc(S(=O)(=O)Nc3ccc(OC(F)(F)F)cc3)cc2N1`, the inhibition was 11.8% (inactive). With `C[C@@H](C(=O)N1CCNCC1)n1cc(CCC(=O)O)nn1` the figure was 5.94% (inactive); with `COc1cccc(-n2c(N)cc(=O)nc2SCC(=O)Nc2cc(C)on2)c1`, 0.469% (inactive); with `C#CCOCCOCCOCCNc1nc(N2CCN(C(=O)[C@H](CCC(=O)O)n3cc(C(N)CO)nn3)CC2)nc(N2CCN(C(=O)[C@H](CCCCN)n3cc(C(N)CC(C)C)nn3)CC2)n1` (some centres not stated), 2.63% (inactive). Next, `COCCNC(=O)c1ccc(Cn2c(SCC(=O)NCC3CCCO3)nc3ccc(Br)cc3c2=O)cc1` (configuration not stated): -13.8% (inactive); `CC(C)c1ccccc1OCC(O)CN(CC(O)COc1cccc2ccccc12)C(C)C` (configuration not stated): 57.3% (active); `CCN1C(=O)c2cccc3c(S(=O)(=O)Nc4ccccc4O)ccc1c23`: 5.31% (inactive).

With `O=C(CCCN1CCc2[nH]c3ccc(F)cc3c2C1)c1ccc(F)cc1`, the inhibition was 65% (active).

Take `CCOC(=O)C1CCCN(C(=O)c2cccc(S(=O)(=O)N3CCOCC3)c2)C1` (configuration not stated): the inhibition was -8.74% (inactive). In the case of `CCN(CC(=O)NCc1cccs1)C(=O)c1ccccc1F`, the inhibition is -6.38% (inactive).

Consider `COc1ccc(NS(=O)(=O)c2cccc3nsnc23)cc1Cl`, for which the inhibition is -0.325% (inactive). As to `COc1ccc(-c2nc3cnccn3c2NC2CCCCC2)cc1-c1cccc(Cl)c1`, the inhibition was 36.9% (inactive). Turning to `Cc1nc(N)[nH]c(=O)c1Oc1cccc(C(F)(F)F)c1`, the inhibition was -9.16% (inactive). In the case of `O=S(=O)(c1ccc(Br)cc1)N1CCC(c2nc3ccccc3[nH]2)CC1`, the inhibition is 6.06% (inactive). With `CCCCCCc1cc2cc(-c3nnc(-c4ccccc4)o3)c(=O)oc2cc1O` the figure was 67.8% (active); with `Cc1c(C)n(Cc2ccc(Cl)cc2)c2ccc(C(=O)NCCCN3CCOCC3)cc12`, 25.9% (inactive); with `Cc1nn(C)c(C)c1CN(C(=O)CCc1nnc(Cc2c[nH]c3ccccc23)o1)C(C)C`, -6.13% (inactive).

In the case of `CCOC(=O)c1cnc(SC)nc1Sc1ccc(Cl)cc1Cl`, the inhibition is 14% (inactive). Next, `CCOc1ccc2[nH]c(=O)c(C(c3nnnn3CCOC)N3CCOCC3)cc2c1` (configuration not stated): -3.2% (inactive); `O=C(Nc1ccc(N2CCOCC2)cc1)c1ccc(-c2ccccc2[N+](=O)[O-])o1`: 2.89% (inactive). In the case of `CCCC[C@@H]1CN=C(N)N1CCc1cc(C(F)(F)F)cc(C(F)(F)F)c1`, the inhibition is 52.3% (active). As for `COc1nc(NC2CCCCC2)nc(N2CCCCCC2)n1`, the inhibition is 15.5% (inactive). Next, `Cc1cccc(/C=N/NC(=O)CNc2cccc3ccccc23)n1`: 8.96% (inactive).

Consider `C#CCOCCOCCOCCNc1nc(N2CCN(C(=O)[C@H](C(C)C)n3cc(CCO)nn3)CC2)nc(N2CCN(C(=O)[C@H]([C@@H](C)CC)n3cc(CCCN=C(N)N)nn3)CC2)n1`, for which the inhibition is 0.78% (inactive). Next, `COc1ccc(Cl)cc1N(CC(=O)N/N=C/c1ccc(OCC(N)=O)cc1)S(C)(=O)=O`: 9.06% (inactive); `O=c1c2ccccc2[nH]c(=S)n1CCN1CCC(=C(c2ccc(F)cc2)c2ccc(F)cc2)CC1`: 15.1% (inactive); `COC(=O)Cc1csc(/N=C/c2c(O)n(-c3cccc(C(F)(F)F)c3)c(=O)c3ccccc23)n1`: -1.6% (inactive). In the case of `COc1cc(OC)cc(-c2sc3ccc(OC)cc3c2-c2ccc3cc[nH]c3c2)c1`, the inhibition is 7.8% (inactive). Regarding `CCOC(=O)N1CCC(=NNC(N)=O)CC1`, the inhibition was 1.89% (inactive). Regarding `CC(=O)c1c(C)[nH]c(C(=O)OCC(=O)NCCC(C)C)c1C`, the inhibition is -7.2% (inactive). With `C#CCOCCOCCOCCNc1nc(N2CCN(C(=O)[C@H](CCC(=O)O)n3cc(CN)nn3)CC2)nc(N2CCN(C(=O)[C@H](CCC(=O)O)n3cc(CN)nn3)CC2)n1`, the inhibition is -8.71% (inactive). Take `Cn1nnnc1SCC(=O)Nc1cccc(S(=O)(=O)N2CCCCC2)c1`: the inhibition was 7.72% (inactive).

Turning to `COc1ccc(N2CCN(C(=O)c3cn(C)c4ccc(S(=O)(=O)N5CCOCC5)cc4c3=O)CC2)cc1`, the inhibition is -4.77% (inactive). Next, `C=CCNC(=O)c1ccccc1SCc1c(C)noc1C`: -5.84% (inactive); `Cc1cc(C)cc(OCC(=O)Nc2ccc(N3CCOCC3)cc2N2CCOCC2)c1`: 21.9% (inactive). For the compound `CCCS(=O)(=O)C(=C1Nc2ccccc2N1)S(=O)(=O)CCC`, the inhibition was 8.61% (inactive). Take `COc1ccccc1C(=O)NCCC(=O)N(C)Cc1cccnc1`: the inhibition was -4.28% (inactive). Regarding `Cc1ccc(C(=O)N/N=C\c2cc(Br)c(Br)o2)cn1`, the inhibition was 75.4% (active). As for `CC(=O)N(C1=C(Cl)C(=O)c2ccccc2C1=O)c1ccc(C(=O)O)cc1`, the inhibition was 89% (active).

With `CC1CCN(C(=O)COC(=O)c2cc(S(=O)(=O)N3CCOCC3)ccc2Cl)CC1`, the inhibition is 3.82% (inactive). Turning to `O=C(CC1N=C2c3ccccc3N=C(SCc3ccccc3Cl)N2C1=O)NCc1ccco1` (configuration not stated), the inhibition was 21.1% (inactive). With `CC[C@@H](C)[C@@H]1CN([C@@H](C)CN2CCC[C@H]2CN2C(N)=NC[C@H]2C(C)C)C(=N)N1CCc1ccc(Cl)c(Cl)c1`, the inhibition is 25.3% (inactive). Next, `CCN1C(=O)N[C@@H](CCc2ccccc2)C(C(=O)OC)=C1C`: 17.6% (inactive); `Cc1ccc(/C=C(\C#N)C(=O)Nc2cccc3ncccc23)o1`: -6.14% (inactive); `Cc1cc2oc3ccc(NCCC4CCCN4C)cc3c(=O)c2cc1C` (configuration not stated): 46.9% (active). Take `COc1ccc(-c2sc3ccccc3c2-c2ccc(OCCN3CCOCC3)cc2)cc1`: the inhibition was 15.7% (inactive). Take `COCCn1nnnc1C(c1cc2ccc(OC)cc2[nH]c1=O)N1CCc2ccccc2C1` (configuration not stated): the inhibition is 56.8% (active). With `Cc1cccc(C)c1Nc1nnc(SCC(=O)NCCCN2CCCC2=O)s1`, the inhibition is -3.15% (inactive). For the compound `COc1ccccc1C(=O)N1C(CC(=O)Nc2ccccc2C)C(=O)NC2CCCCC21` (configuration not stated), the inhibition is -7.88% (inactive). With `O=c1cc(CN2CCN(S(=O)(=O)/C=C/c3ccccc3)CC2)c2ccc(O)cc2o1`, the inhibition was 21.6% (inactive).

For the compound `O=C(CS(=O)(=O)c1cn(Cc2cccc(F)c2)c2ccccc12)N1CCCCC1`, the inhibition is 18.4% (inactive). Next, `Cc1oc2c(c1C(=O)N1CCOCC1)C(=O)c1ccccc1C2=O`: 65.9% (active); `COc1ccc(-n2nc(C(=O)Nc3cc(OC)c(OC)c(OC)c3)c3ccccc3c2=O)c(OC)c1`: 28.5% (inactive). With `COc1cccc(-c2sc3ccc(OC)cc3c2-c2ccc(OCCN3CCCCC3)cc2)c1`, the inhibition is 61.8% (active). Consider `O=C(CCC(=O)c1ccccc1)NCc1cccc(C(F)(F)F)c1`, for which the inhibition is 6.79% (inactive). `CCCCCCCCCCOC(=O)Cn1c(COc2cccc(OC)c2)[n+](C)c2ccccc21`: the inhibition was 65.3% (active). Next, `COCCc1nn2c(=O)cc(COC(=O)c3cc(OC)c(OC)c(OC)c3)nc2s1`: -4.08% (inactive); `COc1cccc(OCc2nnc3n2N=C(c2ccccc2)C(CC(=O)O)S3)c1` (configuration not stated): -0.294% (inactive).

Take `CCN1C(=S)N[C@@H](CCc2ccccc2)[C@H](C(=O)OC)[C@H]1C`: the inhibition is -4.74% (inactive). With `CCN(CC)CCn1c(N)c(S(=O)(=O)c2ccccc2)c2nc3ccccc3nc21` the figure was 12% (inactive); with `Cc1noc(C)c1CSc1nnc2ccc3ccccc3n12`, -5% (inactive); with `Oc1ccc(N=Cc2c(O)ccc3ccccc23)cc1`, 87.2% (active). With `CCCCOc1ccc(NC(=O)CSCC(=O)OCC)cc1` the figure was -4.3% (inactive); with `CCOc1ccc(N=C2NC(=O)S/C2=C\c2ccc(O)cc2)cc1`, -72% (inactive). On to `CCOC(=O)N1CCC(NC(=O)CCc2ccccc2)CC1`, for which the inhibition is -3.62% (inactive). Consider `CC(C)(C)C(=O)N1CCC[C@@]1(CO)C(=O)O`, for which the inhibition was 6.37% (inactive). Take `Cc1cc(C)c(C(N)=O)c(Cl)n1`: the inhibition is -5.56% (inactive). As for `CCOC(=O)C1Sc2[nH]c(=O)sc2C(c2ccc(Cl)cc2)C1C(=O)OCC` (configuration not stated), the inhibition is 2.05% (inactive). Next, `CC1CN(C(=S)Nc2cccc(F)c2)CC(C)O1` (configuration not stated): -7.38% (inactive). As to `Cc1cccc(OCCNC(=O)CSc2ccc(C(F)(F)F)cc2[N+](=O)[O-])c1`, the inhibition was 15.2% (inactive).

Regarding `CC1CC(C)(C)NC(=S)N1CCC(=O)N1CCN(Cc2ccccc2)CC1` (configuration not stated), the inhibition is -1.32% (inactive).

On to `CC(C)Cc1nnc(NC(=O)CCNC(=O)c2ccccc2Cl)s1`, for which the inhibition is 12% (inactive). For the compound `COCC(C)OC(=O)c1c(N)n(CCCN2CCOCC2)c2nc3ccccc3nc12` (configuration not stated), the inhibition was 50.9% (active). With `N#Cc1c(N2CCCCC2)nc(N)c2c(N)nc(SCC(=O)O)cc12`, the inhibition is 96% (active). `Cc1cc(N=Nc2ccc3ccccc3c2)ccc1O`: the inhibition is 4.6% (inactive). In the case of `O=C(/C=C/c1ccc([N+](=O)[O-])cc1)NCCSCc1ccco1`, the inhibition is -3.53% (inactive). Regarding `COc1ccc(S(=O)(=O)N(C)C)cc1NC(=O)CSc1ncccn1`, the inhibition was -1.98% (inactive). With `CCc1nc(C)cn1S(=O)(=O)c1cc([N+](=O)[O-])ccc1Cl` the figure was 2.1% (inactive); with `CC(=O)n1c(C=Nc2ccccc2)c(O)c2ccccc21`, 5.41% (inactive). On to `Cc1ccc(Cl)c(OCC(=O)N(C)CC(=O)Nc2ccc(N3CCOCC3)cc2)c1`, for which the inhibition was 7.19% (inactive). As for `c1ccc(C[C@H]2CNCCN2CCC23CC4CC(CC(C4)C2)C3)cc1`, the inhibition is 47.5% (active). `O=C(CCNS(=O)(=O)c1ccccc1)NCCSc1ccc(Br)cc1`: the inhibition is 58.6% (active).

For the compound `COc1ccc(C2=NS(=O)(=O)N(C)C(C(=O)NC(C)c3ccccc3)=C2)cc1` (configuration not stated), the inhibition is 1.57% (inactive). Regarding `O=C1Nc2ccc([N+](=O)[O-])cc2C1=Nc1cccc(CO)c1`, the inhibition is 41.2% (active). With `CC(NCc1ccccc1OC1CCCC1)c1ccccc1` (configuration not stated) the figure was -12% (inactive).

Turning to `COc1ccc(C(=O)NNc2cc(C)nc(NNC(=O)c3ccc(OC)cc3)n2)cc1`, the inhibition is 8.09% (inactive). Consider `CC(=O)OC(COc1ccc(F)cc1)Cn1cnc2ccccc21` (configuration not stated), for which the inhibition is 17.3% (inactive). For the compound `CS(=O)(=O)N(CC(=O)N1CCN(c2ccc(F)cc2)CC1)C1CCCCC1`, the inhibition was -2.79% (inactive). Next, `CC(C)CNC(=O)/C=C/C(=O)O`: -2.85% (inactive); `CCCCN1C(N)=NC[C@@H]1Cc1ccccc1`: 13.2% (inactive); `CC1CC(=S)Nc2ccccc2N1Cc1ccccc1` (configuration not stated): 41.4% (active). As for `CC(OC(=O)c1ccc(NS(=O)(=O)c2ccc3[nH]c(=O)[nH]c3c2)cc1)C(=O)Nc1cccc(Cl)c1Cl` (configuration not stated), the inhibition is 14% (inactive).

Source of the values: PubChem BioAssay AID489030 (Sanford-Burnham Center for Chemical Genomics, 2010).
